Data set [1] can be described thus: Surface tension and critical micelle concentration, Du Noüy ring method. It counts as physicochemical. Particulars: aqueous, 25±0.5 °C; mean ± SD, n=3. The method, boiled down: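 Aqueous solutions freshly made at twice the predicted solubility as starting concentration. Du Noüy platinum ring force tensiometer, 25±0.5 °C; ring fully immersed, then slowly lifted, and force at detachment converted to surface tension. Static-zone surface tension compared with deionized water. Triplicate measurements.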

A short description of data set [2]: Short-term stability of aqueous solutions. It counts as physicochemical. Particulars: aqueous solutions at −20, 4, 25 and 37 °C, compared with fresh samples. An outline of the steps: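 Test peptide aqueous solutions at set concentrations, held at −20, 4, 25 and 37 °C for 72 h. Then quantified by ESI triple-quad MS in flow-injection mode (direct infusion from autosampler). Expressed relative to fresh samples of the same initial concentration.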

Data set [3] in a line: Ex-vivo skin permeation, Franz diffusion cells. The data set is classed as in vitro ADME, Sprague-Dawley rats. Particulars: for Residual drug in the donor phase / Flux / Permeated drug through the skin: rat skin, mean ± SD, n=3; for Residual drug in the donor phase: after 48h; for Flux / Permeated drug through the skin: saturated solution donor; for Flux: 37 °C; for Flux / Unrecovered/ trapped drug: 48h; for Permeated drug through the skin: over 48h; for Unrecovered/ trapped drug: total applied minus permeated and donor-recovered amounts. An outline of the steps:
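Full-thickness abdominal skin from ~8-week male Sprague-Dawley rats (220-250 g), taken after isoflurane anaesthesia, mounted in upright Franz cells (2.0 cm2). Donor: peptide at saturated solubility, set from predicted logS. Receptor: 5 mL 10% (v/v) hydroethanolic solution, 37±0.5 °C, 300 rpm, 48 h. 1 mL sampled at 1-48 h with replacement, stored -20 °C, quantified by ESI-MS flow injection. Flux from permeated amount versus time.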

The conditions of data set [4]: cited from earlier work.
For data set [5] the following is noted: equilibrium zone, water; cited from earlier work.
The conditions of data set [6]: cited from earlier work. The source holds these as a separate data set.

We go through seven molecules from publication PMC11830134 (BioImpacts : BI, 2023).

Several values for one entry are separate records, joined by “and”; a condition that tells them apart may be missing. Identical values can stand only once.

Molecule `CCCCCCCC(=O)N[C@@H](CCCCN)C(=O)N[C@H](C(=O)O)[C@@H](C)O` [Compound C8-KT] gave a CMC in data set [1] of 194.95 ± 0.05 mg/L. Further, the “stability range in the aqueous medium after 72 hours” value (shortened to “stability range”) in data set [2] was 98.9-101.6%. For the same molecule, in data set [3], the “Residual drug in the donor phase” value is listed as 21.29±3.851%; the Flux is 1.084±0.085 µg/cm^2 /h; the “Permeated drug through the skin” value was 33.2% and 33.24±9.562%; the Unrecovered/ trapped drug entry is recorded as “≈ 34%”.
Turning to `CCCCCCCCCC(=O)N[C@@H](CCCCN)C(=O)N[C@H](C(=O)O)[C@@H](C)O` [Compound C10-KT], the CMC in data set [1] was found to be 42.24 ± 0.06 mg/L. The “stability range” value in data set [2] is 96.6-103.7%. In addition, in data set [3], the “Residual drug in the donor phase” value worked out at 55.23±3.377%; the Flux turned out to be 0.032±0.009 µg/cm^2 /h; the “Permeated drug through the skin” value was 2.3% and 2.314±1.087%; the Unrecovered/ trapped drug result is reported as “≈42%”.
As for `CCCCCCCCCCCC(=O)N[C@@H](CCCCN)C(=O)N[C@H](C(=O)O)[C@@H](C)O` [Compound C12-KT], the CMC in data set [1] amounted to 15.31 ± 0.05 mg/L. The “stability range” value in data set [2] was 96.2-101.8%. In addition, in data set [3], the “Residual drug in the donor phase” value worked out at 21.49±7.454%; the Flux was found to be 0.016±0.006 µg/cm^2 /h; the “Permeated drug through the skin” value is 0.5% and 0.499±0.070%; the Unrecovered/ trapped drug entry is “≈78%”.
Consider `CCCCCCCCCCCCCCCC(=O)N[C@@H](CCCCN)C(=O)N[C@H](C(=O)O)[C@@H](C)O` [Compound C16-KT, reference compound], for which the CMC in data set [1] stood at 1.89 ± 0.44 mg/L. Also, the “stability range” value in data set [2] is 93.2-104.2%. Besides, in data set [3], the “Residual drug in the donor phase” value is reported as 4.197±1.308%; the Flux is 0.001±0.000 µg/cm^2 /h; the “Permeated drug through the skin” value was 2.6% and 2.628±0.368%; the Unrecovered/ trapped drug result is “≈93%”.
Regarding `C[C@@H](O)[C@H](NC(=O)[C@@H](N)CCCCN)C(=O)O` [KT, lysine-threonine, reference compound], the “stability range” value in data set [2] is on record as 99.7-100.3%. In data set [3], the “Residual drug in the donor phase” value was 97.7% and 97.73±1.688%; the Flux amounted to 0.003±0.000 µg/cm^2 /h; the “Permeated drug through the skin” value is 0.004% and 0.004±0.001%.
With Pal-KTTKS, in data set [4], the logP (as a rule, a log measure of how a compound divides between an organic and an aqueous phase) is recorded as 3.72. The experimental surface tension in data set [5] is listed as 50.3±0.40 mN/m. For the same molecule, in data set [6], the “accumulation in the epidermis” value is on record as 48%.
For “lysine-threonine-threonine-lysine-serine [KTTKS]”, the log partition coefficient (logP) in data set [4] is listed as -3.54. Moreover, in data set [5], the experimental surface tension was 69.00±2.7 mN/m.
